In the library only some 2.5% were active in any assay of this set; here they are far more common.
ABCG2 block = ABCG2 efflux pump inhibitors, primary screen, multiplex with ABCB1, IgMXP3 cells, flow cytometry | JC-1 efflux | inhibition, % at 6.6 µM | 190,000 compounds, 0.1% hits;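 active = inhibition above 80%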;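 note: 0% = DMSO and 100% = nicardipine control wells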
Target sequence (Q9UNQ0 whole entry, looked up): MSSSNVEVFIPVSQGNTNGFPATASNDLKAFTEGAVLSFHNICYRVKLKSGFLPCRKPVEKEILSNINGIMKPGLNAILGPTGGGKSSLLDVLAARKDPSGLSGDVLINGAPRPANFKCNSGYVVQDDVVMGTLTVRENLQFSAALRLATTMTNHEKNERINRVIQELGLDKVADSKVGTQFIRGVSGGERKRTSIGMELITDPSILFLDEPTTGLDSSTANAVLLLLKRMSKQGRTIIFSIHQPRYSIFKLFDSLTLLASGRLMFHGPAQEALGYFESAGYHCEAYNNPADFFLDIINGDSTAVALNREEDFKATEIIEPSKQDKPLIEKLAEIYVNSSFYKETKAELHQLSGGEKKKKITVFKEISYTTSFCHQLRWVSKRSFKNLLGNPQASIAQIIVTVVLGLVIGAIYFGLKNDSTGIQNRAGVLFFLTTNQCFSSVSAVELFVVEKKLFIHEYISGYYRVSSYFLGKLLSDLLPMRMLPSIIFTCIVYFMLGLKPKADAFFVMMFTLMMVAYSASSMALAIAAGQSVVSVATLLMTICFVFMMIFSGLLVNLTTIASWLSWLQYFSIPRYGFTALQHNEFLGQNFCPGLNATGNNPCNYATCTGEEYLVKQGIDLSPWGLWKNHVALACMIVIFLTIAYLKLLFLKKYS
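Read-out basis: Efflux inhibition in percent versus controls | Test system: ABCG2 IgMXP3 and barcoded ABCB1 CCRF-Adr cell mix | Quantity: 3 million cells/mL in well | Schedule: 10 min at 25 °C | Control set: Nicardipine as high control, DMSO as low control | Reagent: JC-1 as fluorescent efflux pump substrate | Signal: Flow cytometry of retained JC-1 fluorescence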
ABCB1 block = ABCB1 efflux pump inhibitors, primary screen, cell-based, multiplex, flow cytometry, ABCG2 counter-screen | inhibition, % at 6.6 µM | 190,000 compounds, 0.067% hits | CCRF-Adr cells, JC-1 efflux | ATP-dependent translocase ABCB1 (Homo sapiens), P08183; in the data active = inhibition above about 40%;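 note: 0% = vehicle and 100% = reference inhibitor; higher value means more JC-1 retained so stronger ABCB1 efflux block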
Efflux pump inh = inhibitors of Candida efflux pumps in yeast, primary screen, S. cerevisiae, Nile Red, multiplex | S. cerevisiae Candida pump triplex | inhibition, % at 10 µM | 330,000 compounds, 0.44% hits | AID 485275, 2010;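 active = plate passing quality check with inhibition over a set limit, or well fluorescence over plate mean plus 4 SD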;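 note: Nile Red retained in pooled yeast measured as flow cytometry median fluorescence; 0% = buffer negative control and 100% = Enniatin B positive control; higher means more Nile Red kept so more efflux inhibition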
MEKK2mut PB1 HTS = MEK5 binding signal on mutant MEKK2 PB1, primary screen, biochemical, multiplex bead flow cytometry, Alexa488-MEK5; Alexa488-MEK5 binding to MEKK2 mutant; percent response, % at 10 µM; 290,000 compounds, 0.35% hits; in the data active = percent response above about 24%, passing the limit was not always enough
MEKK2 WT-MEK5 = modulators of MEK5 binding to wildtype MEKK2, primary screen, biochemical, multiplex bead flow cytometry, Alexa488-MEK5; Mitogen-activated protein kinase kinase kinase 2 (Homo sapiens), Q9Y2U5; Alexa488-MEK5 binding to MEKK2 WT; actives lie on both sides; binding response (% of control), % at 10 µM; 290,000 compounds, 1.1% hits; in the data active = binding response below about 67% or above about 130%
MEKK3 PB1 HTS = modulators of MEKK3-MEK5 PB1 binding, primary screen, biochemical, wildtype MEKK3, multiplex bead flow cytometry, Alexa488-MEK5; bead-based flow cytometry, Alexa488-MEK5 binding to MEKK3; actives lie on both sides; 0 = blocked by unlabeled MEK5, 100 = vehicle; binding response (% of control), % at 10 µM; 290,000 compounds, 1.4% hits; AID 1529, 2009; Mitogen-activated protein kinase kinase kinase 3 (Homo sapiens), Q99759;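 active = binding response more than 3 SD above or below the average of its plate-row segment, actives on both sides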;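 note: Alexa488 bead fluorescence after subtracting the streptavidin-only scavenger bead signal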
MEKK2wt confirm = modulators of MEK5 binding to wildtype MEKK2, confirmation, biochemical, single concentration, multiplex bead flow cytometry; shares compounds with MEKK3 PB1 HTS; 5,900 compounds, 2.4% hits; binding response (% of control), % at 10 µM; Alexa488-MEK5 binding to MEKK2 WT; actives lie on both sides; in the data active = binding response below about 16% or above about 210%; inactive = in between
MEKK2mut confirm = mutant MEKK2 PB1-MEK5 binding signal retest – biochemical, single concentration, multiplex bead flow cytometry, confirmation; shares compounds with MEKK3 PB1 HTS; 5,900 compounds, 2% hits; percent response, % at 10 µM; Alexa488-MEK5 binding to MEKK2 mutant; in the data active = percent response mostly above about 71%, no sharp cut-off; inactive = mostly below about 38%;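 note: higher means compound restores mutant binding toward wildtype level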
MEKK3 confirm = MEKK3 wild-type PB1 binding to MEK5, inhibitors, confirmation, biochemical, bead multiplex flow cytometry, single concentration, wildtype. 5,900 compounds, 1.8% hits. AID 1894, 2009. shares compounds with MEKK3 PB1 HTS. binding response (% of control), % at 10 µM. Alexa488-MEK5 binding to MEKK3; stronger effect = lower value;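 active = binding response below 72% of control, or above a set upper limit, though filed actives all read lower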;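 note: 100% = DMSO only wells and 0% = binding blocked by excess unlabeled MEK5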
* = called active by the depositor; x = not tested or not shown; ! = a repeat was not active; [ ] = another dose, or the depositor's remark.

SMILES	ABCG2 block	ABCB1 block	Efflux pump inh	MEKK2mut PB1 HTS	MEKK2 WT-MEK5	MEKK3 PB1 HTS	MEKK2wt confirm	MEKK2mut confirm	MEKK3 confirm
N#Cc1ccc(/C=N/NC(=O)c2ccccc2F)cc1	21	1	0	47	140*	115	101	-1	102
Cc1cccc(C2c3[nH]c4ccccc4c3CCN2C(=O)c2noc3c2CCCC3)n1 (centres undefined)	9	5	0	-5	95	99	x	x	x
Cc1cc(C(=O)COc2ccc3ccc(=O)oc3c2)c(C)n1Cc1cccs1	8	2	0	0	105	142*	96	-4	98
CC(C)c1ccc(NC(=O)c2snc3ccc(Cl)cc23)cc1	0	0	0	-1	105	130*	103	-3	107
Cc1cc(NCCCN2CCOCC2)n2ncc(-c3ccc(Cl)cc3)c2n1	5	1	0	23	147*	109	133	19	112
CN1/C(=C\C=O)C(C)(C)c2ccccc21	4	1	0	-2	95	93	x	x	x
Cc1csc2c(NCCCN3CCOCC3)ncnc12	x	x	0	27	136	137*	104	3	104
O=C(C1=C(O)C(=O)N(c2ccccc2)C1c1ccc([N+](=O)[O-])cc1)c1cccs1 (centres undefined)	-1	-1	0	3	89	98	x	x	x
c1ccc(-n2nnc3c(N4CCOCC4)ncnc32)cc1	3	0	0	-5	79	74*[inhibitor]	100	3	103
Cc1ccc(S(=O)(=O)NCCC(=O)NCCN2CCCCCC2)cc1	1	0	0	54*	227*	102	138	7	80
O=C(CCCOc1ccccc1)Nc1ccc(Cl)cn1	3	1	0	1	105	107	x	x	x
CC1=CC(C)(C)C(C(=O)O)C(C(=O)O)C1 (centres undefined)	0	0	0	10	136*	141*	112	19	88
Cc1ccc(C(=O)NCCN2C3=NC[C@@H](Cc4ccccc4)N3C[C@H]2Cc2ccc(O)cc2)cc1Br	4	2	x	52*	185*	107	200	56	113
COc1cccc(C(=O)COC(=O)c2n[nH]c(=O)c3ccccc23)c1	2	0	0	-12	71	60*[inhibitor]	101	4	104
C[C@H](CO)N1C[C@H](C)[C@@H](CN(C)S(=O)(=O)c2ccccc2)Oc2c(NC(=O)CCC(F)(F)F)cccc2C1=O	x	x	0	x	x	x	x	x	x
NS(=O)(=O)c1ccc(NC(=O)CN2C(=O)c3ccccc3C2=O)cc1	x	x	0	5	100	104	x	x	x
CCOC(=O)N1CCC(NC(=O)C2CCN(S(=O)(=O)N3CCC(C)CC3)CC2)CC1	2	0	0	2	99	99	x	x	x
CSc1cccc(NC(=O)CSc2ncccc2C(=O)Oc2cccc([N+](=O)[O-])c2)c1	2	0	1	0	104	121	x	x	x
Cn1nc(-c2ccc(C(=O)N3CCN(Cc4ccccc4)CC3)cc2)c2ccccc2c1=O	2	1	0	-14	57*[inhibitor]	52*[inhibitor]	108	3	104
CN(C)CCCNc1cc(C(C)(C)C)nc2c(-c3ccc(Cl)cc3)cnn12	x	x	0	35	190*	102	250*	89*	112
C=CCn1c(SCC(=O)Nc2ccc(F)cc2)nnc1-c1cnccn1	x	x	0	5	106	103	x	x	x
CC(C)(C)c1cc(NCCCn2ccnc2)n2ncc(-c3ccccc3)c2n1	x	x	0	34	145*	110	140	23	102
CCOC(=O)c1c(C)n(S(=O)(=O)c2ccc(C)cc2)c2ccc(O)c(C(=O)O)c12	x	x	0	0	97	100	x	x	x
COc1ccc(C(CNC(=O)c2cncc(Br)c2)N(C)C)cc1 (centres undefined)	1	0	0	2	106	101	x	x	x
CSCCC(NC(=O)C1CC1)c1nc2ccccc2[nH]1 (centres undefined)	9	1	0	-2	97	99	x	x	x
SMILES	ABCG2 block	ABCB1 block	Efflux pump inh	MEKK2mut PB1 HTS	MEKK2 WT-MEK5	MEKK3 PB1 HTS	MEKK2wt confirm	MEKK2mut confirm	MEKK3 confirm
COc1ccc(C(=O)CC(c2ccccc2)S(=O)(=O)c2ccc(C)cc2)cc1 (centres undefined)	0	1	0	-2	100	97	x	x	x
N=c1n(Cc2ccccc2)c2ccccc2n1CC(O)COc1ccc(Cl)cc1Cl (centres undefined)	2	-2	x	63*	220*	111	172	30	97
Cc1ccc(C(=O)NCCN2C3=NC[C@H](Cc4ccc(O)cc4)N3C[C@H]2Cc2ccc(O)cc2)cc1Br	x	x	0	13	143*	106	134	15	100
O=C(COC(=O)c1ccc(=O)[nH]c1)Nc1cccc(S(=O)(=O)N2CCOCC2)c1	x	x	0	14	101	104	x	x	x
C=CCc1cccc(/C=N/NC(=O)CCCNc2ccc(C)cc2)c1O	14	1	0	89*	248*	109	104	2	103
OC1(c2ccc(Cl)cc2)CCN(Cc2c[nH]c3ccccc23)CC1	x	x	0	12	151*	113	130	11	103
Oc1ccc(Cl)cc1C=NCCc1ccccc1	4	0	0	0	100	129*	101	-2	96
COc1cccc(CN2CCN(C(=O)CCc3nnc(C4CCCCC4)o3)CC2=O)c1	x	x	0	1	101	101	x	x	x
COC(=O)C1=C(C)NC(C)=C(C(=O)O[C@@H]2CCCN(Cc3ccccc3)C2)[C@@H]1c1cccc([N+](=O)[O-])c1	x	x	0	10	145*	111	120	9	106

Screens deposited in PubChem by NMMLSC.
